In test [1] the test system is A2780. Description: In vitro inhibitory activity against human ovarian cancer A2780 cell line. The format is functional, cell-based. Put shortly: (§1)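 Monolayer cultures in RPMI 1640 with 5% heat-inactivated FCS and 2 mM L-glutamine, 37 °C, 5% CO2. Seeded at 5,000–20,000 cells/well according to doubling time, in gentamicin-containing medium. Compounds dissolved in DMSO and tested at five 10-fold dilutions from a top final concentration of 10⁻⁴ M for 72 h. Cells were TCA-fixed and stained with SRB, with OD read at 492 nm (NCI protocol). IC50 is the concentration giving 50% growth inhibition.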

In test [2] the test system is Colon 26. Description: In vitro inhibitory activity against murine colon carcinoma C26-10 cell line. The class given is functional, cell-based. Conditions: Mus musculus. Put shortly: as §1
Test [3] deals with H322. Description: In vitro inhibitory activity against H322 human NSCLC cell line. The class given is functional, cell-based. The note with it: NCI-H322. Put shortly: as §1
For test [4], the system named is Lewis lung carcinoma cell line. Description: In vitro inhibitory activity against LL murine NSCLC cell line;. The class given is functional, cell-based. Conditions: Mus musculus. The method in brief: as §1
In test [5] the test system is UMSCC22B. Description: In vitro inhibitory activity against human and neck squamous cell carcinoma UMSCC-22B cell line. The class given is functional, cell-based. Put shortly:
as §1

Test [6] concerns WiDr. Description: In vitro inhibitory activity against human colon carcinoma WiDr cell line;. The class given is functional, cell-based. Put shortly:
as §1

Test [7] has as its system Rattus norvegicus. Description: In vivo anti-inflammatory activity against carrageenan-induced paw edema assay in rats at dose 0.15 mM/kg. The format is functional. The method in brief:
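Fisher 344 rats of either sex, excluding pregnant females, six animals per group with two groups per compound. Edema induced by intradermal injection of 0.1 mL of 2% carrageenin (type K100) in saline into the right paw. Compound given ip as a single 0.15 mmol/kg dose at the same time. Paw edema measured 3.5 h later. Indomethacin served as the reference drug.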
In general terms: Carrageenan injected into the paw causes an acute inflammation.

The subject of test [8] is Rattus norvegicus. Description: In vivo anti-inflammatory activity against carrageenan-induced paw edema assay in rats at dose 0.11 mM/kg. The format is functional.

Take `CCCCCCCCCCCCCCC(N)CN` (stereo not drawn): the IC50 (as a rule, the point on the concentration scale where inhibition reaches its midpoint) in test [1] was 2.79 µM; in test [2] it was 3.3 µM; in test [3] it was 2.94 µM; in test [4], 2.93 µM; in test [5], 1.89 µM; in test [6] it was 24.2 µM. In addition, in test [7], the Inhibition (commonly the percentage by which the read-out fell short of the control) was 93.5%.

Consider `COc1ccc2c(c1)c(CC(=O)O)c(C)n2C(=O)c1ccc(Cl)cc1` [INDOMETHACIN], for which, in test [8], the Inhibition worked out at 53.3%.

For `CCCCCCCCCCCCCC[C@H](NC(=O)OC(C)(C)C)[C@H](O)CO`, the IC50 amounted to 30.4 µM in test [1]; 29.3 µM in test [2]; 18 µM in test [3]; 24.2 µM in test [4]; 23.8 µM in test [5]; 20.8 µM in test [6]. In addition, the Inhibition in test [7] came to 45.2%.

Regarding `CCCCCCCCCCCCCCCCCC[C@H](N)[C@H](O)CO`, the IC50 came out at 2.71 µM in test [1]; 3.97 µM in test [2]; 1.71 µM in test [3]; 3.47 µM in test [4]; 2.34 µM in test [5]; 3.47 µM in test [6]. Also, the Inhibition in test [7] is 79.6%.

`CCCCCCCCCCCCCCCCCC[C@@H](N)[C@@H](O)CO`: the 50% inhibitory concentration (IC50) in test [1] turned out to be 32.8 µM; in test [2] it was 21.5 µM; in test [3], 24.4 µM; in test [4] it was 10.6 µM; in test [5], 3.5 µM; in test [6] it was 13.3 µM. Besides, in test [7], the Inhibition is given as 80.04%.

On to `CCCCCCCCCCCCCC[C@@H](N)[C@@H](O)CO`, for which the 50% inhibitory concentration (IC50) in test [1] is 2.63 µM; in test [2], 3.58 µM; in test [3], 1.52 µM; in test [4], 1.87 µM; in test [5] it was 2.49 µM; in test [6], 2.99 µM. In test [7], the Inhibition was 85.3%.

For `CCCCCCCCCCCCCC[C@H](N)[C@H](O)CO`, the IC50 in test [1] was determined as 2.66 µM; in test [2] it was 3.68 µM; in test [3] it was 1.45 µM; in test [4] it was 2.86 µM; in test [5] it was 1.89 µM; in test [6] it was 2.76 µM. This compound displayed an Inhibition in test [7] of 81.1%.

These data come from ChEMBL document CHEMBL1132072, “Synthesis, in vitro cytotoxicity and in vivo anti-inflammatory activity of long chain 3-amino-1,2-diols” (Bioorg Med Chem Lett, 1999).
